UBC13 inh: blocks human UBC13 polyubiquitin chain formation; AID 485273; P61088; 0.47% of 330,000 active; TR-FRET; inhibition, % at 20 µM; in the data active means inhibition above about 45%, passing the limit was not always enough
Rin1-Abl PPI inh: inhibitors of human Rin1-Abl protein interaction. 0.4% of 360,000 active. AID 588664. inhibition, % at 7.35 µM. TR-FRET Rin1/Abl binding, biochemical. P00519+Q13671; in the data active means inhibition above about 5%, passing the limit was not always enough
Target sequence (P00519 whole entry, looked up): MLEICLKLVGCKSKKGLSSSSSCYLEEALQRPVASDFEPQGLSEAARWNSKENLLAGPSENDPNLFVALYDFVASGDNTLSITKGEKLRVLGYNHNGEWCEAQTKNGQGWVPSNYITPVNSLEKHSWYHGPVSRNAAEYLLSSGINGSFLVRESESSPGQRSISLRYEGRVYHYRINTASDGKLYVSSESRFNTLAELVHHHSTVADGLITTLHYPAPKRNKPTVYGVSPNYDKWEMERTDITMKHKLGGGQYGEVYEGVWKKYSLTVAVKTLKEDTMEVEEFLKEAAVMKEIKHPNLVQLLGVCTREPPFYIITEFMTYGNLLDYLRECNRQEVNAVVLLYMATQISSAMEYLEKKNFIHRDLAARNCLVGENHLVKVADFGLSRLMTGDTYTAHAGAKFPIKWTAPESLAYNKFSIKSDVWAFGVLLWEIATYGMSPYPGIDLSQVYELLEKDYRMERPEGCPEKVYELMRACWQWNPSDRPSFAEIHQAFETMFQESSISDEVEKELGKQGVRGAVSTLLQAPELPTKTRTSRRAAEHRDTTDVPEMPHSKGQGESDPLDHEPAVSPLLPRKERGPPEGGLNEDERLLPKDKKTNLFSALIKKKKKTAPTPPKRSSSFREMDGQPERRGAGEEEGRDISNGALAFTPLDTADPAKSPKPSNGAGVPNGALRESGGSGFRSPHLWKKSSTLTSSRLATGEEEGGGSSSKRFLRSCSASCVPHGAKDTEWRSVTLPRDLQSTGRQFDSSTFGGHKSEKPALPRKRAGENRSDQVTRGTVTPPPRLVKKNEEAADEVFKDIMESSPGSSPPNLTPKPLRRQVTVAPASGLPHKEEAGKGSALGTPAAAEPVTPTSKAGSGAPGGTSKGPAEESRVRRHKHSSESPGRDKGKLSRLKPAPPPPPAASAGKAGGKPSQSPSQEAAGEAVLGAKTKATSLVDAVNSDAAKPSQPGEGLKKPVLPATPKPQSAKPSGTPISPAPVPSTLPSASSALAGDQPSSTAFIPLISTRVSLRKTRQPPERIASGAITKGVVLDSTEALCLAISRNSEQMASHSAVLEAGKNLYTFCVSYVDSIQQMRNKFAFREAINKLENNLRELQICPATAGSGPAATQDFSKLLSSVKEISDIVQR
Target sequence (Q13671 whole entry, looked up): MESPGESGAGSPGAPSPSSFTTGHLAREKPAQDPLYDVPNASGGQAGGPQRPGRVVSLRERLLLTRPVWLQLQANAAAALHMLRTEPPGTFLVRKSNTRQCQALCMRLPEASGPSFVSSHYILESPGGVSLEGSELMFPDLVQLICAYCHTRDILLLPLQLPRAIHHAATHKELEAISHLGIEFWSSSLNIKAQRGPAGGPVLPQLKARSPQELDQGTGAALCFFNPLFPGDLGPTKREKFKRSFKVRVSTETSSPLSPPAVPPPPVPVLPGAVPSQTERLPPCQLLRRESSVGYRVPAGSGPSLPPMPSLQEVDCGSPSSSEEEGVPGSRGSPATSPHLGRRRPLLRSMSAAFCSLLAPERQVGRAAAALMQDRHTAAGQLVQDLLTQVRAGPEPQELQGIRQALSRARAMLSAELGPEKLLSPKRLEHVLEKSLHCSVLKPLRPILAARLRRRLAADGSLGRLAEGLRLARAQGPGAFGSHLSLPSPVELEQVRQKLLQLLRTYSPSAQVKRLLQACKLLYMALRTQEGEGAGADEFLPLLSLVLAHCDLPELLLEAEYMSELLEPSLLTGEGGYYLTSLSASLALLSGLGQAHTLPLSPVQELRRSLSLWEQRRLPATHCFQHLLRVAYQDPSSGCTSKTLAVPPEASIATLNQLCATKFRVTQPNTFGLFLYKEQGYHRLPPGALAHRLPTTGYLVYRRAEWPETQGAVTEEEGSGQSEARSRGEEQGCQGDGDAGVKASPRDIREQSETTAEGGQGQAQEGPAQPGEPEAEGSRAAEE
GSTO1 counter: counter-screen for RBBP9 inhibitors: inhibitors of human GSTO1 | P78417 | recombinant GSTO1, activity-based probe fluorescence polarization | inhibition, % at 5.96 µM | 1.1% of 300,000 active;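 active means inhibition above the campaign mean inhibition plus 3 SD, cut at about 35% in these data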
SUMO HTRF inh: blocks human SUMOylation mediated by UBC9. P63279. HTRF SUMOylation assay, SAE1/SAE2 + UBC9, in vitro. inhibition, % at 35 µM. 0.36% of 290,000 active. AID 2006; in the data active means inhibition above about 50%, passing the limit was not always enough
PAD4 inh: inhibitors of human PAD4; Q9UM07; recombinant PAD4, RCA probe fluorescence polarization; inhibition, % at 6.36 µM; 0.41% of 330,000 active; AID 485272;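 active means percent inhibition above a cutoff equal to the mean of all tested compounds plus 3 SD, cut at about 15% in these data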
Apaf-1 inh: blocks human Apaf-1 apoptosome activity; reconstituted apoptosome caspase-3 activity, DEVD-Rh110 fluorescence; O14727; 0.71% of 330,000 active; inhibition, % at 20 µM; active means inhibition of at least 40% at 20 µM
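Material: biochemical Apaf-1 apoptosome reconstitution. Medium: Hepes buffer, pH 7.5. Also added: cytochrome c activation, bis-DEVD rhodamine 110 substrate. Timing: 30 min compound preincubation, 50 min activation, room temperature. Measured by: rhodamine 110 fluorescence at Ex 480/Em 540 nm.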
GSTO1 inh conf: confirmation of human GSTO1 inhibitors. 54% of 2,400 active. recombinant GSTO1, probe fluorescence polarization. AID 2176. inhibition, % at 5.96 µM. shares compounds with GSTO1 counter;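 active means inhibition above the primary screen's cutoff, its mean inhibition plus 3 SD, cut at about 35% in these data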;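 further: loss of polarization as inhibitors block binding of rhodamine sulfonate ester activity probe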
GSTO1 recomb ABPP: inhibitors of recombinant human GSTO1; AID 463110; 30% of 130 active; inhibition, % at 1 µM; gel ABPP SE-Rh probe fluorescence; shares compounds with GSTO1 counter;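 active means inhibition of the enzyme GSTO1 above about 75%, limit read from the data; inactive means inhibition below that limit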
Numbers stand for hits; . = inactive; / = not tested or not shown. Sampled rows, rich in hits. Any-hit rate of the full collection: about 2.2%.

SMILES	UBC13 inh	Rin1-Abl PPI inh	GSTO1 counter	SUMO HTRF inh	PAD4 inh	Apaf-1 inh	GSTO1 inh conf	others
Cc1ccc(S(=O)(=O)C(C#N)c2nc3ccccc3nc2N2CCN(C)CC2)cc1C (centres undefined)	.	.	.	.	.	.	/
O=C1C(=O)N(CCS(=O)(=O)c2ccccc2)c2ccc(Cl)cc21	.	.	43	.	.	.	.
CCOC(=O)c1cccc(C(=O)Nc2nc3ccc(OC)cc3s2)n1	.	.	53	.	.	.	.
Cc1nn(-c2ccccc2)c2c1C1(C(=O)N(C(C)C)c3ccccc31)C(C#N)=C(N)O2 (centres undefined)	.	.	40	.	.	.	.
CC1CC2OC2CC1COC(=O)C1CC2OC2CC1C (centres undefined)	/	.	/	/	/	/	/
COc1ccc(NC(=O)COC(=O)C2COc3ccccc3O2)cc1OC (centres undefined)	/	.	/	/	/	/	/
CCOc1ccc(NC(=O)CSC2=NCCN2)cc1	.	.	.	.	.	.	/
Cc1ccc(NC(=O)CSc2nnc3n2CCCCC3)cc1S(=O)(=O)N1CCOCC1	/	.	/	/	/	/	/
CC(=O)Nc1ccc(Sc2ccccc2C(=O)O)cn1	.	.	44	.	.	.	.
CCOP(=O)(NC12CC3CC(CC(C3)C1)C2)NC12CC3CC(CC(C3)C1)C2	.	.	.	.	.	.	/
Cc1nn(Cc2ccc(C(=O)N3CCN(C(=O)c4ccco4)CC3)o2)c(C)c1[N+](=O)[O-]	.	.	.	.	.	.	/
CCOc1cc2c(cc1O)CCC1C2CCC2(C)C(O)CCC12 (centres undefined)	/	.	/	/	/	/	/
CC(C)OC(=O)c1cc2ccccc2[nH]1	.	.	.	.	.	.	/
CCOC(=O)C1=C(C)NC(=S)N(C(C)=O)C1c1ccc(OC)c(OC)c1 (centres undefined)	.	.	.	.	.	.	/
Cn1c(N)c(C(=O)CNC2CCCCC2)c(=O)n(C)c1=O	.	.	.	/	.	.	/
CC(=O)Nc1ccc(NC2=CC(=O)c3ccccc3C2=O)cc1	.	.	39	.	.	.	.
COC/C=C/C1=CC2=CC(=O)C(C)(OC(=O)c3cnc4ccccc4n3)C(=O)C2=CN1c1ccccc1 (centres undefined)	.	/	38	.	.	.	.
CCC(CO)Nc1ccc(-c2n[nH]c(=O)c3ccccc23)cc1[N+](=O)[O-] (centres undefined)	.	.	.	.	.	.	/
Cc1ccc(NC2=C(Cl)C(=O)c3ccccc3C2=O)cc1	/	.	85	.	.	/	85
COc1ccc(NC(=O)CN2C(=O)NC(C)(Cc3ccc(OC)c(OC)c3)C2=O)cc1 (centres undefined)	/	.	/	/	/	/	/
O=C(N/N=C/C(Br)=C/c1ccccc1)C(O)c1ccccc1 (centres undefined)	.	.	.	.	.	.	/
O=C(CN(c1ccc(F)cc1)S(=O)(=O)c1ccccc1)NC1CCCCCC1	.	.	.	.	.	.	/
CCC(SC1=NCCS1)C(=O)Nc1nnc(-c2ccccc2OC)s1 (centres undefined)	.	.	59	.	.	.	61
Nc1ccc(N)c(C(=O)O)c1	.	13	57	/	.	67	.
Cc1ccc(NC(=O)CSc2ncnc3ccccc23)cc1S(=O)(=O)N1CCCCC1	.	.	.	.	.	.	/
SMILES	UBC13 inh	Rin1-Abl PPI inh	GSTO1 counter	SUMO HTRF inh	PAD4 inh	Apaf-1 inh	GSTO1 inh conf	others
O=C(NNC(=O)C(Cl)Cl)c1cnn(-c2ccccc2)c1C(F)(F)F	.	.	49	.	.	.	.
Cc1cccc(CC(=O)Nc2ccon2)c1	.	.	59	.	.	.	.
COc1cc(N=c2c([N+](=O)[O-])nn(-c3ccc4c(c3)OCCO4)n2O)cc(OC)c1	.	.	.	.	.	.	/
CCN(CC)c1ccc(NC2=C(Cl)C(=O)c3ccccc3C2=O)cc1	/	.	83	.	.	/	84
N#C/C(=C(/O)CCl)c1nc2ccccc2[nH]1	.	.	84	.	.	.	94
NC(=O)CCn1c(C(=O)c2ccc(Cl)cc2)c2ccccc2[n+]1[O-]	.	.	50	.	.	.	.
O=C(Cc1ccc(NC(=O)C2CCCN(C(=O)C3CCCCC3)C2)cc1)Nc1ccc(C(=O)N2CCOCC2)cc1 (centres undefined)	/	.	/	/	/	/	/
O=C(N/N=C/c1cccc(F)c1)c1cc(-c2ccco2)nc2ccccc12	.	.	41	79	.	.	.
O=S(=O)(c1cc(O)ccc1O)c1cccc2c(S(=O)(=O)c3cc(O)ccc3O)cccc12	.	.	64	/	.	.	.
COc1ccccc1NS(=O)(=O)c1ccc2nc(CCl)[nH]c2c1	.	.	85	.	.	.	91	GSTO1 recomb ABPP=.
CN(C)CCCN(C(=O)c1ccc2ccccc2c1)c1nc2cc3c(cc2s1)OCO3	.	.	.	.	.	.	/
O=C1C=CC(=Nc2ccc3c(c2)Cc2ccccc2-3)O1	/	.	/	/	/	/	/
CN(C)CCCNC(=O)c1ccccn1	.	.	.	.	.	.	/
CCCCCC(=O)Nc1ccc2ccccc2c1	.	.	.	.	.	.	/
Cc1ccccc1-n1c(SCC(=O)c2cc(C)n(C)c2C)nnc1-c1cccnc1	.	.	.	.	.	.	/
O=C(Nc1ccc(N2CCOCC2)c2nonc12)C1CCCC1	.	.	.	.	.	.	/
COc1cc(C)ccc1OCc1cc(C(=O)N2CCN(C3CCCCC3)CC2)no1	.	.	.	.	.	.	/
COCCn1c(=O)[nH]c(=O)c2c1nc(-c1ccc(-c3ccc(Cl)cc3[N+](=O)[O-])o1)n2Cc1ccccc1	.	.	60	.	.	.	.
Cc1cc(O)c(Oc2cc(C)cc(O)c2O)c(O)c1	.	.	56	.	.	.	.
COc1ccc(-c2[nH]ncc2CN2CCN(Cc3cccs3)CC2)cc1F	.	.	72	.	.	.	.
CC(C)(C)OC(=O)N(CCc1ccccc1)Cc1cccc(OCc2cccc(NC(=O)C3CC3)c2)c1	/	.	/	/	/	/	/
Cc1ncc(C[n+]2csc(CCO)c2C)c(N)n1	.	.	.	.	.	.	/
CCOC(=O)C1=C(C)N(c2ccccc2)C(=O)/C1=C\c1ccc(O)c(OC)c1	.	.	62	.	.	.	.
CCNc1nc(NCC)n2c(SCC(=O)c3ccc(C(C)C)cc3)nnc2n1	.	.	95	.	.	.	87
CC1CCN(S(=O)(=O)c2ccc(NC(=O)N3c4ccccc4Sc4ccccc43)cc2)CC1	.	.	.	.	.	.	/
CCOc1cc(N2CCOCC2)c(OCC)cc1NC(=O)COC(=O)[C@@H]1CCCN1S(=O)(=O)c1ccccc1F	.	.	80	.	.	.	80
CSc1ccccc1NC(=O)CN(C)C(=O)Cc1c(F)cccc1Cl	.	.	.	.	.	.	/
Cc1ccc(-c2csc3ncn(CC#N)c(=O)c23)cc1C	.	.	39	.	.	.	.
